Assay results published in ChEMBL document CHEMBL1123672, “Structure-activity relationships of sparsomycin and its analogues. Inhibition of peptide bond formation in cell-free systems and of L1210 and bacterial cell growth” (J Med Chem, 1987).

What was measured:
[1] = (§1) Effect of methanol on inhibition of the fragment reaction in the presence of 10 uM of compound was determined
Summary of the method: (§2)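 Solvent comparison: the fragment reaction (ribosomes with puromycin acceptor and N-acetyl-[³H]Leu-ACCAC(U) donor, in Tris-HCl pH 7.4/KCl/Mg acetate buffer) was run with methanol, ethanol, 2-propanol or butanol as the required organic solvent. Read-out is percent inhibition at the fixed drug level given in each line; series A and B are separate experiments.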

[2] = (§3) Effect of butanol on inhibition of the fragment reaction in the presence of 10 uM of compound was determined; summary of the method: as §2
Escherichia coli [3] = test: Ability to inhibit the peptide bond formation by puromycin reaction in Escherichia coli was determined; format: functional; conditions: read-out: ED50 (the source's name)
L1210 = test: Ability to inhibit the colony formation of leukemia L1210 cells in agar medium (0.3%) was determined; format: functional; conditions: Mus musculus, read-out: ID50 (the source's name)
[4] = Ability to inhibit the bacterial growth of Escherichia coli (MRE600) by 50% was determined.; format: functional; design: reference not given here
Escherichia coli [5] = test: Ability to inhibit the peptide bond formation by fragment reaction in Escherichia coli was determined; format: functional; conditions: read-out: ED50 (the source's name)
Summary of the method: (§4)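 Fragment reaction: ribosomes (1 mg/mL, from E. coli MRE600 or S. cerevisiae Y166) in 150 μL of 33 mM Tris-HCl pH 7.4, 270 mM KCl, 13 mM Mg acetate, with 2 mM puromycin, 1 pmol N-acetyl-[³H]Leu-ACCAC(U) donor (ribonuclease T1 fragment of N-acetyl-[³H]Leu-tRNA), 33% methanol and test drug; no mRNA or small subunit. Values are averages of three experiments.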

[6] = (§5) Effect of 2-propanol on inhibition of the fragment reaction in the presence of 10 uM of compound was determined; summary of the method: as §2
Saccharomyces cerevisiae [7] = test: Ability to inhibit the phenylalanine synthesis in Saccharomyces cerevisiae was determined; format: functional; conditions: read-out: ED50 (the source's name)
Summary of the method: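 Yeast (S. cerevisiae Y166) ribosomes and S-100 in the same poly(U)/[³H]Phe mix as the E. coli assay, with 20 mM creatine phosphate and 50 μg/mL creatine phosphokinase as the energy system. Incubation was 30 min at 30 °C. Cold 10% TCA precipitate was filter-counted. Averages of three experiments.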

Escherichia coli [8] = test: Ability to inhibit the phenylalanine synthesis in Escherichia coli was determined; format: functional; conditions: read-out: ED50 (the source's name)
Summary of the method: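 Poly(U)-directed [³H]Phe polymerization with E. coli MRE600 ribosomes ([…]) and S-100. The reaction was started with 30 μM [³H]Phe and run 30 min at 37 °C. TCA-insoluble counts were taken on glass-fiber filters. Averages of three experiments.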

[9] = tested on: Saccharolobus solfataricus; test: Ability to inhibit the phenylalanine synthesis in Sulfolobus solfataricus was determined; format: functional; conditions: read-out: ED50 (the source's name)
[10] = (§6) Effect of ethanol on inhibition of the fragment reaction in the presence of 10 uM of compound was determined; summary of the method: as §2
Saccharomyces cerevisiae [11] = test: Ability to inhibit the peptide bond formation by fragment reaction in Saccharomyces cerevisiae was determined; format: functional; conditions: read-out: ED50 (the source's name); summary of the method: as §4
[12] = Effect of 2-propanol on inhibition of the fragment reaction in the presence of 200 uM of compound was determined
[13] = Effect of ethanol on inhibition of the fragment reaction in the presence of 200 uM of compound was determined
[14] = Effect of methanol on inhibition of the fragment reaction in the presence of 200 uM of compound was determined
[15] = as §3; format: functional; conditions: in the assay text read “100 uM” for “10 uM”; summary of the method: as §2
[16] = as §6; format: functional; conditions: in the assay text read “100 uM” for “10 uM”; summary of the method: as §2
[17] = as §5; format: functional; conditions: in the assay text read “100 uM” for “10 uM”; summary of the method: as §2
[18] = as §1; format: functional; conditions: in the assay text read “100 uM” for “10 uM”; summary of the method: as §2
[19] = Effect of 2-propanol on inhibition of the fragment reaction in the presence of 10 uM of compound was determined from Expt-A; summary of the method: as §2
[20] = Effect of ethanol on inhibition of the fragment reaction in the presence of 20 uM of compound was determined from Expt-B; summary of the method: as §2
[21] = Effect of ethanol on inhibition of the fragment reaction in the presence of 10 uM of compound was determined from Expt-A; summary of the method: as §2
[22] = Effect of butanol on inhibition of the fragment reaction in the presence of 10 uM of compound was determined from Expt-A; summary of the method: as §2
[23] = Effect of methanol on inhibition of the fragment reaction in the presence of 20 uM of compound was determined from Expt-B; summary of the method: as §2
[24] = Effect of 2-propanol on inhibition of the fragment reaction in the presence of 20 uM of compound was determined from Expt-B; summary of the method: as §2
[25] = Effect of methanol on inhibition of the fragment reaction in the presence of 10 uM of compound was determined from Expt-A; summary of the method: as §2
[26] = Ability to inhibit the growth of Escherichia coli (MRE600) by 50% was determined. Activity represent the ratio of ED50 of sparsomycin to the ED50 of the compound; format: functional
Summary of the method: (§7)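 Liquid culture: E. coli MRE600 was grown in LB plus 0.2% glucose to A560 0.1, then 1-mL aliquots were incubated with drug 4 h at 37 °C. Growth was stopped with 0.1% sodium azide and A550 read; drug-free medium counts as 100%. ED50 (μM) is the dose giving 50% growth; the value reported is sparsomycin ED50/analogue ED50.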

[27] = Ability to inhibit the bacterial growth of Escherichia coli (MRE600) by 50% was determined Activity represent the ratio of ED50 of sparsomycin to the ED50 of the compound; format: functional; summary of the method: as §7

EC50 (Escherichia coli [3]) [µM] | IC50 (L1210) [µM] | EC50 (Escherichia coli [5]) [µM] | EC50 (Saccharomyces cerevisiae [7]) [µM] | EC50 (Escherichia coli [8]) [µM] | EC50 [9] [µM] | EC50 (Saccharomyces cerevisiae [11]) [µM] | SMILES | Ratio [4] | further results
0.13 | 0.11 | 7.6 | 0.6 | 0.6 | 60 | 2.6 | Cc1nc(O)nc(O)c1/C=C/C(=O)NC(CO)C[S+]([O-])CSCc1ccccc1 (stereo not drawn) | 1 | Inhibition [1]: 25%; Inhibition [2]: 54%; Inhibition [6]: 20%; Inhibition [10]: 29%
– | – | – | – | – | – | – | CSC[S+]([O-])CC(CO)NC(=O)/C=C\c1cnc(O)nc1O (stereo not drawn) | 0.47 | –
100 | 300 | 1000 | 2000 | 2000 | – | 1000 | CSC[S@@+]([O-])C[C@@H](CO)NC(=O)/C=C/c1c(C)[nH]c(=O)[nH]c1=O (racemic) | 0.01 | –
0.25 | 0.1 | 60 | 1.3 | 1.6 | – | 300 | CCCCCCCCSC[S+]([O-])CC(CO)NC(=O)/C=C/c1c(C)nc(O)nc1O (stereo not drawn) | 2.5 | Inhibition [12]: 6%; Inhibition [13]: 30%; Inhibition [14]: 42%
0.08 | 0.14 | 5000 | 0.2 | 1.8 | 30 | 700 | CCCCCCCCCC[S+]([O-])CC(CO)NC(=O)/C=C/c1c(C)nc(O)nc1O (stereo not drawn) | 3.6 | inhibition [15]: 15%; inhibition [16]: 35%; inhibition [17]: 12%; inhibition [18]: 44%
0.1 | 0.4 | 3.2 | 5.2 | 8.5 | 900 | 2.8 | CSC[S@+]([O-])C[C@H](CO)NC(=O)/C=C/c1c(C)[nH]c(=O)[nH]c1=O | 1 | Inhibition [19]: 64%; Inhibition [20]: 92%; Inhibition [21]: 91%; Inhibition [22]: 86%; Inhibition [23]: 64%; Inhibition [24]: 76%; Inhibition [25]: 57%
5000 | 30 | 5000 | 2500 | 2000 | 5000 | 5000 | Cc1nc(O)nc(O)c1/C=C/C(=O)N[C@@H](CO)C[S@+]([O-])CCl | 0.01 | –
7 | 12.8 | 550 | 2000 | 2000 | – | 150 | CSCSC[C@H](CO)NC(=O)/C=C/c1c(C)nc(O)nc1O | – | Ratio [26]: 1.8
50 | 12.7 | 30 | 1000 | 600 | – | 50 | CSC[S+]([O-])CC(CO)NC(=O)/C=C/c1cnc(O)nc1O (stereo not drawn) | 0.27 | –
13 | 5.8 | 700 | 2000 | 2000 | – | 65 | CSC[S@@+]([O-])C[C@H](CO)NC(=O)/C=C/c1c(C)[nH]c(=O)[nH]c1=O | 0.92 | –
0.23 | 0.75 | 4.5 | 42 | 140 | 1000 | 6.2 | CCC[S+]([O-])CC(CO)NC(=O)/C=C/c1c(C)nc(O)nc1O (stereo not drawn) | 0.3 | –
0.65 | 0.29 | 7.6 | 220 | 450 | 5000 | 17 | Cc1nc(O)nc(O)c1/C=C/C(=O)N[C@@H](CO)C[S@@+]([O-])CCl | 0.55 | –
1000 | 300 | 1000 | 2000 | 2000 | – | 550 | CSCSC[C@@H](CO)NC(=O)/C=C/c1c(C)nc(O)nc1O | 0.01 | –
40 | 300 | 1000 | 2000 | 2000 | – | 650 | CSC[S@+]([O-])C[C@@H](CO)NC(=O)/C=C/c1c(C)nc(O)nc1O | 0.32 | –
160 | 180 | 750 | 2000 | 2000 | – | 350 | Cc1nc(O)nc(O)c1/C=C/C(=O)NC(CO)CSC[S+](C)[O-] (stereo not drawn) | – | Ratio [27]: 0.4
